The term pIC50 denotes the IC50 on a negative log10 scale, so that one unit is a factor of ten.

Each structure is given as a SMILES string.

This test in a line: Inhibition of GST tagged PDE2 (unknown origin) assessed as reduction in FAM-cAMP hydrolysis pre-incubated for 5 mins before FAM-cAMP addition and measured after 30 mins by IMAP assay. On the set-up: species or system Homo sapiens. The essentials:
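Compound added from 1 mM DMSO stock, 5 min at rt. FAM-cAMP then added at 200 nM final, 30 min at rt. Stopped with IMAP Tb binding reagent, 1 h at rt. Plate reader read-out gives pIC50, run in quadruplicate.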
`Cc1nc2ccc(C(=O)NCC(C)C)cc2n2c(-c3ccccc3Cl)nnc12`: the pIC50 came out at 9.52.

For the compound `Cc1nc2ccc(C(=O)NCC(C)C)cc2n2c(-c3cc(OC(C)(C)C)ccc3Cl)nnc12`, the pIC50 is 8.88.

As for `Cc1nc2ccc(C(=O)NCC(C)C)cc2n2c(-c3cc(OC(C)C)ccc3Cl)nnc12`, the pIC50 was 8.93.

Regarding `Cc1nc2ccc(C(=O)NCC(C)C)cc2n2c(-c3cc(OCC(C)C)ccc3Cl)nnc12`, the pIC50 is 9.29.

Take `Cc1nc2ccc(C(=O)NC(C)C)cc2n2c(-c3cc(OCC(C)C)ccc3Cl)nnc12`: the pIC50 turned out to be 9.46.

Turning to `Cc1nc2ccc(C(=O)NC(C)C)cc2n2c(-c3cc(F)ccc3Cl)nnc12`, the negative-log IC50 (pIC50) is 9.17.

For the compound `COc1ccc(Cl)c(-c2nnc3c(C)nc4ccc(C(=O)NCC(C)C)cc4n23)c1`, the negative-log IC50 (pIC50) worked out at 9.42.

Regarding `COc1ccc(Cl)c(-c2nnc3c(C)nc4ccc(C(=O)NC(C)C)cc4n23)c1`, the pIC50 came to 8.96.

In the case of `Cc1nc2ccc(C(=O)NC34CC5CC(CC(C5)C3)C4)cc2n2c(-c3ccccc3Cl)nnc12`, the negative-log IC50 (pIC50) was 9.77.

As to `Cc1nc2ccc(C(=O)NC34CC5CC(CC(C5)C3)C4)cc2n2c(-c3cc(OC(C)(C)C)ccc3Cl)nnc12`, the pIC50 amounted to 7.58.

`Cc1nc2ccc(C(=O)NC34CC5CC(CC(C5)C3)C4)cc2n2c(-c3cc(OC(C)C)ccc3Cl)nnc12`: the pIC50 stood at 7.94.

As to `Cc1nc2ccc(C(=O)NC34CC5CC(CC(C5)C3)C4)cc2n2c(-c3cc(F)ccc3Cl)nnc12`, the pIC50 stood at 9.58.

Take `Cc1nc2ccc(C(=O)NC(C)(C)C)cc2n2c(-c3ccccc3Cl)nnc12`: the pIC50 is recorded as 9.47.

For `Cc1nc2ccc(C(=O)NC(C)C)cc2n2c(-c3cc(OC(C)(C)C)ccc3Cl)nnc12`, the pIC50 worked out at 9.1.

In the case of `CNC(=O)c1ccc2nc(C)c3nnc(-c4cc(OC(C)(C)C)ccc4Cl)n3c2c1`, the pIC50 was 9.16.

With `Cc1nc2ccc(C(=O)NC(C)C)cc2n2c(-c3cc(OC(C)C)ccc3Cl)nnc12`, the pIC50 was determined as 8.99.

In the case of `CNC(=O)c1ccc2nc(C)c3nnc(-c4cc(OC(C)C)ccc4Cl)n3c2c1`, the negative logarithm of the IC50 (pIC50) was found to be 9.16.

Turning to `CNC(=O)c1ccc2nc(C)c3nnc(-c4cc(OCC(C)C)ccc4Cl)n3c2c1`, the pIC50 is given as 9.61.

On to `Cc1nc2ccc(C(=O)NCC(C)C)cc2n2c(-c3cc(F)ccc3Cl)nnc12`, for which the negative-log IC50 (pIC50) is recorded as 9.37.

`CNC(=O)c1ccc2nc(C)c3nnc(-c4ccccc4Cl)n3c2c1`: the pIC50 turned out to be 8.55.

Take `CNC(=O)c1ccc2nc(C)c3nnc(-c4cc(OC)ccc4Cl)n3c2c1`: the pIC50 was 8.74.

`CNC(=O)c1ccc2nc(C)c3nnc(-c4cc(F)ccc4Cl)n3c2c1`: the pIC50 is given as 8.69.

Turning to `Cc1nc2ccc(C(=O)NC(C)(C)C)cc2n2c(-c3cc(OCC(C)C)ccc3Cl)nnc12`, the pIC50 is 8.75.

For the compound `COc1ccc(Cl)c(-c2nnc3c(C)nc4ccc(C(=O)NC(C)(C)C)cc4n23)c1`, the negative logarithm of the IC50 (pIC50) came to 9.

For `Cc1nc2ccc(C(=O)NC(C)(C)C)cc2n2c(-c3cc(OC(C)C)ccc3Cl)nnc12`, the pIC50 stood at 8.3.

`Cc1nc2ccc(C(=O)NC(C)(C)C)cc2n2c(-c3cc(F)ccc3Cl)nnc12`: the pIC50 is 9.3.

As to `Cc1nc2ccc(C(=O)NC(C)(C)C)cc2n2c(-c3cc(OC(C)(C)C)ccc3Cl)nnc12`, the pIC50 is on record as 8.35.

For the compound `Cc1nc2ccc(C(=O)NC34CC5CC(CC(C5)C3)C4)cc2n2c(-c3cc(OCC(C)C)ccc3Cl)nnc12`, the pIC50 is listed as 7.74.

For the compound `COc1ccc(Cl)c(-c2nnc3c(C)nc4ccc(C(=O)NC56CC7CC(CC(C7)C5)C6)cc4n23)c1`, the pIC50 is on record as 9.49.

Turning to `Cc1nc2ccc(C(=O)NC(C)C)cc2n2c(-c3ccccc3Cl)nnc12`, the pIC50 stood at 9.57.
